From ChEMBL document CHEMBL3526021, “NADPH-cytochrome P450 oxidoreductase: roles in physiology, pharmacology, and toxicology” (Drug Metab Dispos, 2013)

What was measured:
Mus musculus = experiment: AUC (0 to infinity) in Por lox/lox wild type mouse at 2.5 mg/kg, po treated 10 days after 40 mg/kg, ip 3-methylcholanthrene administration by liquid chromatography-tandem mass spectrometry; type: ADME, organism-based, Plasma; details: in vivo, 240 h
Method in brief: (§1)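 Adult male mice (n = 3): Por lox/lox wild type, or RCN (Por lox/lox plus Cre under CYP1A1 promoter). Pretreated i.p. in corn oil with either 3-MC 40 mg/kg as a single dose, or BNF 80 mg/kg daily for 4 days. After 10 days, oral dosing at 2.5 mg/kg. Serial tail-vein blood was analysed by LC-MS/MS for parent drug; mean ± SD.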

[1] = AUC (0 to infinity) in liver Por deleted-reductase conditional null mouse at 2.5 mg/kg, po treated 10 days after 40 mg/kg, ip 3-methylcholanthrene administration by liquid chromatography-tandem mass spectrometry; type: ADME, organism-based; details: in vivo; method in brief: as §1
[2] = AUC (0 to last) in Por lox/lox wild type mouse at 2.5 mg/kg, po treated 10 days after 40 mg/kg, ip 3-methylcholanthrene administration by liquid chromatography-tandem mass spectrometry; type: ADME, organism-based; details: plasma; method in brief: as §1
[3] = AUC (0 to last) in liver Por deleted-reductase conditional null mouse at 2.5 mg/kg, po treated 10 days after 40 mg/kg, ip 3-methylcholanthrene administration by liquid chromatography-tandem mass spectrometry; type: ADME, organism-based; details: in vivo; method in brief: as §1
[4] = Cmax in Por lox/lox wild type mouse at 2.5 mg/kg, po treated 10 days after 40 mg/kg, ip 3-methylcholanthrene administration by liquid chromatography-tandem mass spectrometry; type: ADME, organism-based; details: in vivo; method in brief: as §1
[5] = Cmax in liver Por deleted-reductase conditional null mouse at 2.5 mg/kg, po treated 10 days after 40 mg/kg, ip 3-methylcholanthrene administration by liquid chromatography-tandem mass spectrometry; type: ADME, organism-based; details: in vivo; method in brief: as §1
[6] = Clearance in liver Por deleted-reductase conditional null mouse at 2.5 mg/kg, po treated 10 days after 40 mg/kg, ip 3-methylcholanthrene administration by liquid chromatography-tandem mass spectrometry; type: ADME, organism-based; details: in vivo; method in brief: as §1
[7] = AUC (0 to infinity) in Por lox/lox wild type mouse at 2.5 mg/kg, po treated 10 days after 80 mg/kg, ip beta-naphthoflavone administration by liquid chromatography-tandem mass spectrometry; type: ADME, organism-based; details: plasma; method in brief: as §1
[8] = AUC (0 to infinity) in liver and gut Por deleted-reductase conditional null mouse at 2.5 mg/kg, po treated 10 days after 80 mg/kg, ip beta-naphthoflavone administration by liquid chromatography-tandem mass spectrometry; type: ADME, organism-based; details: in vivo; method in brief: as §1
[9] = AUC (0 to last) in Por lox/lox wild type mouse at 2.5 mg/kg, po treated 10 days after 80 mg/kg, ip beta-naphthoflavone administration by liquid chromatography-tandem mass spectrometry; type: ADME, organism-based; details: plasma; method in brief: as §1
[10] = AUC (0 to last) in liver and gut Por deleted-reductase conditional null mouse at 2.5 mg/kg, po treated 10 days after 80 mg/kg, ip beta-naphthoflavone administration by liquid chromatography-tandem mass spectrometry; type: ADME, organism-based; details: in vivo; method in brief: as §1
[11] = Cmax in Por lox/lox wild type mouse at 2.5 mg/kg, po treated 10 days after 80 mg/kg, ip beta-naphthoflavone administration by liquid chromatography-tandem mass spectrometry; type: ADME, organism-based; details: in vivo; method in brief: as §1
[12] = Cmax in liver and gut Por deleted-reductase conditional null mouse at 2.5 mg/kg, po treated 10 days after 80 mg/kg, ip beta-naphthoflavone administration by liquid chromatography-tandem mass spectrometry; type: ADME, organism-based; details: in vivo; method in brief: as §1
[13] = Clearance in Por lox/lox wild type mouse at 2.5 mg/kg, po treated 10 days after 80 mg/kg, ip beta-naphthoflavone administration by liquid chromatography-tandem mass spectrometry; type: ADME, organism-based; details: in vivo; method in brief: as §1
[14] = Clearance in liver and gut Por deleted-reductase conditional null mouse at 2.5 mg/kg, po treated 10 days after 80 mg/kg, ip beta-naphthoflavone administration by liquid chromatography-tandem mass spectrometry; type: ADME, organism-based; details: in vivo; method in brief: as §1
in vivo [15] = details: mouse, po, 2.5 mg/kg
in vivo [16] = details: mouse, po, 2.5 mg/kg; remark: listed apart in the source
in vivo [17] = details: mouse, po, 2.5 mg/kg; remark: listed apart in the source
in vivo [18] = details: mouse, po, 2.5 mg/kg; remark: listed apart in the source

With Cc1ncc2n1-c1ccc(Cl)cc1C(c1ccccc1F)=NC2 [MIDAZOLAM] the AUC (Mus musculus) was 8.7 µg·min/mL, the AUC(0-inf) [1] was 2250 ng·h/mL and the AUC(0-t) at 240 h [2] was 125 ng·h/mL. For the same compound, the AUC(0-t) at 240 h [3] was 2100 ng·h/mL, the Cmax [4] was 110 ng/mL and the Cmax [5] was 900 ng/mL. It also gave a CL/F [6] of 26.8 mL/min/kg, an AUC(0-inf) [7] of 278 ng·h/mL and an AUC(0-inf) [8] of 5830 ng·h/mL. For the same compound, the AUC(0-t) at 240 h [9] was 228 ng·h/mL, the AUC(0-t) at 240 h [10] was 5520 ng·h/mL and the Cmax [11] was 140 ng/mL. It also gave a Cmax [12] of 2300 ng/mL, a CL/F [13] of 180 mL/min/kg and a CL/F [14] of 9.3 mL/min/kg. For the same compound, the half-life at 240 h (in vivo [15]) was 1.13 h, the half-life at 240 h (in vivo [16]) was 2.13 h and the half-life at 240 h (in vivo [17]) was 1.92 h. It also gave a half-life at 240 h (in vivo [18]) of 1.9 h.
